As usually defined, the IC50 is the concentration at which inhibition is half-maximal. In general, inhibition refers to the share of the control response that was lost under treatment. Read a high inhibition as a response far below the control.

Data on 21 compounds can be found in ChEMBL document CHEMBL1149362, “Diphenyl phosphonate inhibitors for the urokinase-type plasminogen activator: optimization of the P4 position” (J Med Chem, 2006).

Experiment [1] has as its target Tissue-type plasminogen activator (Homo sapiens, UniProt P00750). Kind of experiment: Inhibition of recombinant tPA. Summed up: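 Recombinant tPA, approx. 5 mU, in Tris pH 8.3, is preincubated with inhibitor for 15 min at 37 °C. S-2288 is then added at 1.25 mM (Km 1 mM). Absorbance change is read at 405 nm, in duplicate, and IC50 comes from a four-parameter logistic fit.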

For experiment [2], the target named is Urokinase-type plasminogen activator (Homo sapiens, UniProt P00749). Kind of experiment: Inhibition of human uPA.
Another experiment addresses Plasminogen (Homo sapiens, UniProt P00747). Kind of experiment: Inhibition of human plasmin. Summed up:
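Plasmin from human plasma, approx. 5 mU, in Tris pH 7.4, with a 15-min 37 °C inhibitor preincubation. […] Initial rate is read at 405 nm, in duplicate, and IC50 is obtained by four-parameter logistic fitting.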

The target in the next experiment is Prothrombin (Homo sapiens, UniProt P00734). Kind of experiment: Inhibition of human thrombin. Summed up:
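Thrombin from human plasma, approx. 5 mU, in Tris pH 8.3, with a 15-min 37 °C inhibitor preincubation. […] Initial rate is read at 405 nm, duplicates, and IC50 is obtained by four-parameter logistic fitting.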

Experiment [3] in a line: Selectivity index, IC50 for bovine trypsin/IC50 for human uPA.
Experiment [4] is filed under the species Homo sapiens. Kind of experiment: Selectivity index, IC50 for recombinant tPA/IC50 for human uPA.
For experiment [5], the species on record is Homo sapiens. The experiment is described as follows: Selectivity index, IC50 for human plasmin/IC50 for human uPA.
The target in experiment [6] is Thrombin and urokinase-type plasminogen activator (Homo sapiens) (UniProt P00734+P00749). The experiment is described as follows: Selectivity index, IC50 for human thrombin/IC50 for human uPA. The format is protein assay.
A short description of experiment [7]: Selectivity index, IC50 for bovine F10a/IC50 for human uPA.
Experiment [8] in a line: Inhibition of bovine trypsin. Further details: species or system Bos taurus. Summed up:
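Bovine trypsin, approx. 5 mU, is preincubated with inhibitor for 15 min at 37 °C. BAPNA substrate is then added at 425 µM (Km 1 mM) in Tris pH 8.2. The pNA release rate is read at 405 nm, duplicate wells, and IC50 comes from a four-parameter logistic fit.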

For another experiment, the target named is Coagulation factor X (Bos taurus, UniProt P00743). The experiment is described as follows: Inhibition of bovine F10a.
Coagulation factor X, sequence (P00743 41-180 limits assumed): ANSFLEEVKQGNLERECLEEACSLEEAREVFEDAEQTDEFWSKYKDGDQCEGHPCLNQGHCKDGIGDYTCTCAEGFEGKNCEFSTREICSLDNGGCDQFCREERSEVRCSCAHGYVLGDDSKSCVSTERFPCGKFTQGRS
Coagulation factor X, sequence (P00743 234-492 limits assumed): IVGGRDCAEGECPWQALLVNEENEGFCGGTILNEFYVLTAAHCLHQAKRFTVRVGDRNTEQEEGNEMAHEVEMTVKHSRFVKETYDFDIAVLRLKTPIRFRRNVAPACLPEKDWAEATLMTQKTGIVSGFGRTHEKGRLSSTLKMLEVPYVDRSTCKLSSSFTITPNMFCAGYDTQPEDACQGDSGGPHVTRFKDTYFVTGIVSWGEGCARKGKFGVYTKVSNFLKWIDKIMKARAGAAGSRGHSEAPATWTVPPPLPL
Experiment [9] concerns the target Coagulation factor X (Bos taurus) (UniProt P00743). Kind of experiment: Inhibition of bovine F10a at 250 uM.

Coagulation factor X (Bos taurus), sequence (P00743 41-180 limits assumed): as the sequence (P00743 41-180 limits assumed) above
Coagulation factor X (Bos taurus), sequence (P00743 234-492 limits assumed): as the sequence (P00743 234-492 limits assumed) above
Plasminogen, sequence (P00747 97-580 limits assumed): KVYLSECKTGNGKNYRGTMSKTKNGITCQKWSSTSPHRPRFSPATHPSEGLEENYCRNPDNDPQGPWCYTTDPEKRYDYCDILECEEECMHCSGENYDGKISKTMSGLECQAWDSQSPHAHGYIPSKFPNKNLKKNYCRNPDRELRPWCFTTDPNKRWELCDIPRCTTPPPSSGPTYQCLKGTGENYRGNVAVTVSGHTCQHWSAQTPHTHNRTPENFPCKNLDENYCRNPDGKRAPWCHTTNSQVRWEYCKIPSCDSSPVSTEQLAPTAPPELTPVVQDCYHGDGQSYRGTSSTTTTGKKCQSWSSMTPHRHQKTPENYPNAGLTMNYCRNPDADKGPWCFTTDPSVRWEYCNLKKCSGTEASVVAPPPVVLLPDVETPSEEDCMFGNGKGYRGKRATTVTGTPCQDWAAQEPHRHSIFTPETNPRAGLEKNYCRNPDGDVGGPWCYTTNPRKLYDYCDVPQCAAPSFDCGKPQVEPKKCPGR
Plasminogen, sequence (P00747 581-810 limits assumed): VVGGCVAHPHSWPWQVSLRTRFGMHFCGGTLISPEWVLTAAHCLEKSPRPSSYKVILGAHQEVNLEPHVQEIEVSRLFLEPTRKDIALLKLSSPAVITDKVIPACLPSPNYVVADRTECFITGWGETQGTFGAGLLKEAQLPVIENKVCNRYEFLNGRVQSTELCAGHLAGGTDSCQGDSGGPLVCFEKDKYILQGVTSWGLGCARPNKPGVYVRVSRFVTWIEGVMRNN
Tissue-type plasminogen activator, sequence (P00750 whole entry): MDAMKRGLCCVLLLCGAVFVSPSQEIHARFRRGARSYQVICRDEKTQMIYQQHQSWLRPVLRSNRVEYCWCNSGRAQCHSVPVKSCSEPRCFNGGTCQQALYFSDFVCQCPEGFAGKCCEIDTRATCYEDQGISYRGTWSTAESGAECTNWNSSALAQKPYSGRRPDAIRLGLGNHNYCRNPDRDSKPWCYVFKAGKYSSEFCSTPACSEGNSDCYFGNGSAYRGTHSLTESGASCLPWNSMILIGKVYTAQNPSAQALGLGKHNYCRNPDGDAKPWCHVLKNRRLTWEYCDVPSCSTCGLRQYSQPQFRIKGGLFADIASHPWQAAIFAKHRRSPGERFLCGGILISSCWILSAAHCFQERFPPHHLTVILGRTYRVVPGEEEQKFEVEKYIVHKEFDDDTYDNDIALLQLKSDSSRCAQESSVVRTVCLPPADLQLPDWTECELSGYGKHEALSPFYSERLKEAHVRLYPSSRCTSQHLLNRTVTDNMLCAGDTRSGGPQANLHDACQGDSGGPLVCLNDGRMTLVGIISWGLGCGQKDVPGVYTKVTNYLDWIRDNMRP

With `C[C@H](NC(=O)[C@@H](CO)NS(=O)(=O)c1cccs1)C(=O)NC(Cc1ccc(N=C(N)N)cc1)P(=O)(Oc1ccccc1)Oc1ccccc1` (stereo partly specified), the IC50 was 3400 nM in experiment [1], 1.5 nM in experiment [2], 1540 nM against Plasminogen and 4300 nM on Prothrombin.

In the case of `C[C@H](NC(=O)[C@@H](CO)NC(=O)c1cccs1)C(=O)NC(Cc1ccc(NC(=N)N)cc1)P(=O)(Oc1ccccc1)Oc1ccccc1` (stereo partly specified), the Selectivity index in [3] stood at 40; in the experiment filed under Homo sapiens [4], 1900; in the experiment listed under Homo sapiens [5] it was 1400; in [6], 5000.

As to `C[C@H](NC(=O)[C@@H](CO)NC(=O)c1ccccc1)C(=O)NC(Cc1ccc(N=C(N)N)cc1)P(=O)(Oc1ccccc1)Oc1ccccc1` (stereo partly specified), the IC50 in experiment [1] was found to be 15000 nM; in experiment [2], 5 nM; against Plasminogen it was 15000 nM; at Prothrombin it was 22000 nM.

With `C[C@H](NC(=O)[C@@H](CO)NS(=O)(=O)Cc1ccccc1)C(=O)NC(Cc1ccc(NC(=N)N)cc1)P(=O)(Oc1ccccc1)Oc1ccccc1` (stereo partly specified), the IC50 in experiment [1] was 280 nM; in experiment [2] it was 3.5 nM; on Plasminogen it was 37 nM; against Prothrombin, 770 nM; in [8], 310 nM; at Coagulation factor X it was 33000 nM. Also, the Selectivity index amounted to 90 in [3]; 9400 in experiment [7]; 80 in the experiment filed under Homo sapiens [4]; 11 in the experiment filed under Homo sapiens [5]; 220 in experiment [6].

In the case of `C[C@H](NC(=O)[C@@H](CO)NS(=O)(=O)c1cccc2ccccc12)C(=O)NC(Cc1ccc(NC(=N)N)cc1)P(=O)(Oc1ccccc1)Oc1ccccc1` (stereo partly specified), the Selectivity index stood at 50 in experiment [3]; 16600 in experiment [7]; 760 in the experiment filed under Homo sapiens [4]; 155 in the experiment filed under Homo sapiens [5]; 1000 in experiment [6]. The IC50 in [8] amounted to 280 nM.

With `Cc1cccc(C)c1C(=O)N[C@H](CO)C(=O)N[C@@H](C)C(=O)NC(Cc1ccc(NC(=N)N)cc1)P(=O)(Oc1ccccc1)Oc1ccccc1` (stereo partly specified), the IC50 in [1] was found to be 3600 nM; in [2], 6 nM; at Plasminogen, 4200 nM; at Prothrombin, 6300 nM; in experiment [8], 220 nM. Further, the Selectivity index in experiment [3] amounted to 40; in the experiment filed under Homo sapiens [4], 600; in the experiment filed under Homo sapiens [5] it was 700; in [6], 1000. This compound returned an inhibition in experiment [9] of 62%.

As for `C[C@H](NC(=O)[C@@H](CO)NC(=O)OCc1ccccc1)C(=O)NC(CCCN=C(N)N)P(=O)(Oc1ccccc1)Oc1ccccc1` (stereo partly specified), the Selectivity index in experiment [7] was 1100; in the experiment filed under Homo sapiens [4], 40; in the experiment listed under Homo sapiens [5], 300; in experiment [6], 8.

Take `C[C@H](NC(=O)[C@@H](CO)NS(=O)(=O)c1ccc(C#N)cc1)C(=O)NC(Cc1ccc(NC(=N)N)cc1)P(=O)(Oc1ccccc1)Oc1ccccc1` (stereo partly specified): the Selectivity index stood at 70 in experiment [3], 1100 in the experiment listed under Homo sapiens [4], 145 in the experiment listed under Homo sapiens [5] and 1200 in experiment [6]. For the same compound, the inhibition in experiment [9] stood at 53%. In experiment [8], this compound displayed an IC50 of 440 nM.

For `Cc1cccc(C(=O)N[C@H](CO)C(=O)N[C@@H](C)C(=O)NC(Cc2ccc(NC(=N)N)cc2)P(=O)(Oc2ccccc2)Oc2ccccc2)c1` (stereo partly specified), the Selectivity index in [3] worked out at 40; in the experiment listed under Homo sapiens [4] it was 4000; in the experiment filed under Homo sapiens [5], 1800; in experiment [6], 7700. The compound further yielded an inhibition in experiment [9] of 56%. Also, in experiment [8], the IC50 was found to be 160 nM.

As to `C[C@H](NC(=O)[C@@H](CO)NS(=O)(=O)c1cccs1)C(=O)NC(Cc1ccc(NC(=N)N)cc1)P(=O)(Oc1ccccc1)Oc1ccccc1` (stereo partly specified), the Selectivity index in experiment [3] amounted to 65; in the experiment filed under Homo sapiens [4], 2300; in the experiment listed under Homo sapiens [5], 1000; in [6] it was 2800. In [9], this compound displayed an inhibition of 68%. In addition, the midpoint of inhibition in experiment [8], the IC50, lay at 98 nM.

Take `C[C@H](NC(=O)[C@@H](CO)NS(=O)(=O)c1ccccc1)C(=O)NC(Cc1ccc(NC(=N)N)cc1)P(=O)(Oc1ccccc1)Oc1ccccc1` (stereo partly specified): the IC50 in [1] came to 3100 nM; in experiment [2] it was 2.6 nM; against Plasminogen it was 1900 nM; on Prothrombin, 4900 nM; in experiment [8], 160 nM. Further, the Selectivity index in [3] was determined as 60; in the experiment listed under Homo sapiens [4] it was 1200; in the experiment listed under Homo sapiens [5], 740; in experiment [6], 1900. In experiment [9], the inhibition stood at 64%.

For the compound `C[C@H](NC(=O)[C@@H](CO)NC(=O)C1C2CC3CC(C2)CC1C3)C(=O)NC(Cc1ccc(NC(=N)N)cc1)P(=O)(Oc1ccccc1)Oc1ccccc1` (stereo partly specified), the IC50 in [1] worked out at 8600 nM; in [2], 8 nM; against Plasminogen, 5000 nM; against Prothrombin, 6000 nM; in experiment [8], 160 nM. For the same compound, the Selectivity index in experiment [3] amounted to 20; in the experiment listed under Homo sapiens [4] it was 1000; in the experiment listed under Homo sapiens [5] it was 600; in experiment [6], 750. In addition, the inhibition in [9] worked out at 62%.

Take `C[C@H](NC(=O)[C@@H](CO)NC(=O)OCc1ccccc1)C(=O)NC(Cc1ccc(N=C(N)N)cc1)P(=O)(Oc1ccccc1)Oc1ccccc1` (stereo partly specified): the IC50 in experiment [1] was found to be 4600 nM; in experiment [2] it was 4.3 nM; against Plasminogen, 2000 nM; on Prothrombin, 20000 nM.

In the case of `Cc1ccccc1C(=O)N[C@H](CO)C(=O)N[C@@H](C)C(=O)NC(Cc1ccc(NC(=N)N)cc1)P(=O)(Oc1ccccc1)Oc1ccccc1` (stereo partly specified), the IC50 in experiment [1] was 5500 nM; in [2], 5 nM; against Plasminogen it was 7200 nM; on Prothrombin, 15900 nM; in experiment [8], 140 nM. Also, the Selectivity index was 30 in experiment [3], 1100 in the experiment listed under Homo sapiens [4], 1400 in the experiment filed under Homo sapiens [5] and 3200 in experiment [6]. In experiment [9], this compound returned an inhibition of 57%.

`Cc1ccc(C(=O)N[C@H](CO)C(=O)N[C@@H](C)C(=O)NC(Cc2ccc(NC(=N)N)cc2)P(=O)(Oc2ccccc2)Oc2ccccc2)cc1` (stereo partly specified): the IC50 worked out at 16000 nM in experiment [1]; 7 nM in experiment [2]; 5000 nM against Plasminogen; 67000 nM against Prothrombin; 160 nM in experiment [8]. The Selectivity index stood at 23 in [3], 2300 in the experiment filed under Homo sapiens [4], 700 in the experiment listed under Homo sapiens [5] and 9600 in experiment [6]. Besides, the inhibition in experiment [9] is 53%.

For `COc1ccc(S(=O)(=O)N[C@H](CO)C(=O)N[C@@H](C)C(=O)NC(Cc2ccc(NC(=N)N)cc2)P(=O)(Oc2ccccc2)Oc2ccccc2)cc1` (stereo partly specified), the IC50 in [1] was determined as 4300 nM; in [2] it was 5.8 nM; on Plasminogen it was 1700 nM; at Prothrombin, 1670 nM; in [8] it was 360 nM; against Coagulation factor X, 100000 nM. The Selectivity index turned out to be 60 in experiment [3]; 19000 in experiment [7]; 740 in the experiment listed under Homo sapiens [4]; 293 in the experiment listed under Homo sapiens [5]; 288 in experiment [6].

Regarding `C[C@H](NC(=O)[C@@H](CO)NS(=O)(=O)c1ccc(C#N)cc1)C(=O)NC(Cc1ccc(N=C(N)N)cc1)P(=O)(Oc1ccccc1)Oc1ccccc1` (stereo partly specified), the IC50 in experiment [1] was 6600 nM; in experiment [2], 6.2 nM; against Plasminogen, 900 nM; on Prothrombin, 7500 nM.

As for `C[C@H](NC(=O)[C@@H](CO)NC(=O)OCc1ccccc1)C(=O)NC(CCCNC(=N)N)P(=O)(Oc1ccccc1)Oc1ccccc1` (stereo partly specified), the half-inhibitory concentration (IC50) on Coagulation factor X was determined as 65000 nM.

For the compound `Cc1cccc(C(=O)N[C@H](CO)C(=O)N[C@@H](C)C(=O)NC(Cc2ccc(N=C(N)N)cc2)P(=O)(Oc2ccccc2)Oc2ccccc2)c1` (stereo partly specified), the IC50 amounted to 18000 nM in experiment [1], 4.4 nM in experiment [2], 8000 nM at Plasminogen and 34000 nM against Prothrombin.

Turning to `C[C@H](NC(=O)[C@@H](CO)NC(=O)c1ccccc1)C(=O)NC(Cc1ccc(NC(=N)N)cc1)P(=O)(Oc1ccccc1)Oc1ccccc1` (stereo partly specified), the Selectivity index in experiment [3] stood at 80; in the experiment listed under Homo sapiens [4], 3000; in the experiment listed under Homo sapiens [5] it was 3000; in [6], 5400. Also, in experiment [9], the inhibition worked out at 45%. In addition, the IC50 in experiment [8] is 400 nM.

On to `C[C@H](NC(=O)[C@@H](CO)NS(=O)(=O)c1cccc2ccccc12)C(=O)NC(Cc1ccc(N=C(N)N)cc1)P(=O)(Oc1ccccc1)Oc1ccccc1` (stereo partly specified), for which the IC50 in [1] stood at 4400 nM; in experiment [2] it was 5.8 nM; at Plasminogen it was 990 nM; against Prothrombin it was 6000 nM; against Coagulation factor X, 96000 nM.
